Experimental data published in ChEMBL document CHEMBL1124128, “Angiotensin-converting enzyme inhibitors. Mercaptan, carboxyalkyl dipeptide, and phosphinic acid inhibitors incorporating 4-substituted prolines” (J Med Chem, 1988).
“And” between values parts separate entries of the source, which are not always exact repeats. Equal values may be shown once.

Key:
Rattus norvegicus [1] = assay: % Inhibition of angiotensin-I induced pressor response in normotensive rats after peroral dosing of 0.5 umol/kg; format: functional; details: po
In short: (§1)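 Conscious, unrestrained catheterized male Sprague–Dawley rats (225–275 g) had direct aortic pressure recording. Baseline pressor responses were taken to AI (310 ng/kg iv) and AII (100 ng/kg iv). Compound was given orally in water, 5% NaHCO3 or 1% agar suspension. AI and AII responses were then tracked up to 280 min. Maximum % inhibition is the mean response of four animals per dose.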

Rattus norvegicus [2] = assay: % Inhibition of angiotensin-I induced pressor response in normotensive rats after peroral dosing of 1.5 umol/kg; format: functional; details: po; in short: as §1
Rattus norvegicus [3] = assay: % Inhibition of angiotensin-I induced pressor response in normotensive rats after peroral dosing of 0.15 umol/kg; format: functional; details: po; in short: as §1
Rattus norvegicus [4] = assay: % Inhibition of angiotensin-I induced pressor response in normotensive rats after intravenous dosing of 0.5 umol/kg; format: functional
In short: (§2)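 Conscious, unrestrained male Sprague–Dawley rats (225–275 g) with indwelling aortic and vena caval catheters, allowed at least 2 weeks of recovery. Aortic pressure recorded directly. Baseline pressor responses to AI (310 ng/kg iv) and AII (100 ng/kg iv) were taken first. Compound was given iv in 0.1 mL water or 5% NaHCO3, and responses were followed for up to 70 min. Maximum % inhibition is the mean of four animals per dose.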

Rattus norvegicus [5] = assay: % Inhibition of angiotensin-I induced pressor response in normotensive rats after intravenous dosing of 0.015 umol/kg; format: functional
In short: (§3)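 Male Sprague–Dawley rats (225–275 g) fitted with indwelling abdominal aorta and vena cava catheters, recovered at least 2 weeks, then tested conscious and unrestrained. Aortic pressure was recorded directly. Pressor responses to AI (310 ng/kg iv) and AII (100 ng/kg iv) were taken before dosing. Compound was given iv in water or 5% NaHCO3, and responses were followed up to 70 min. Maximum % inhibition is the mean of four animals per dose.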

[6] = target: T1, Angiotensin-converting enzyme (Rattus norvegicus) (UniProt P47820); assay: In vitro inhibition of rat Angiotensin I converting enzyme
T1 sequence (whole entry): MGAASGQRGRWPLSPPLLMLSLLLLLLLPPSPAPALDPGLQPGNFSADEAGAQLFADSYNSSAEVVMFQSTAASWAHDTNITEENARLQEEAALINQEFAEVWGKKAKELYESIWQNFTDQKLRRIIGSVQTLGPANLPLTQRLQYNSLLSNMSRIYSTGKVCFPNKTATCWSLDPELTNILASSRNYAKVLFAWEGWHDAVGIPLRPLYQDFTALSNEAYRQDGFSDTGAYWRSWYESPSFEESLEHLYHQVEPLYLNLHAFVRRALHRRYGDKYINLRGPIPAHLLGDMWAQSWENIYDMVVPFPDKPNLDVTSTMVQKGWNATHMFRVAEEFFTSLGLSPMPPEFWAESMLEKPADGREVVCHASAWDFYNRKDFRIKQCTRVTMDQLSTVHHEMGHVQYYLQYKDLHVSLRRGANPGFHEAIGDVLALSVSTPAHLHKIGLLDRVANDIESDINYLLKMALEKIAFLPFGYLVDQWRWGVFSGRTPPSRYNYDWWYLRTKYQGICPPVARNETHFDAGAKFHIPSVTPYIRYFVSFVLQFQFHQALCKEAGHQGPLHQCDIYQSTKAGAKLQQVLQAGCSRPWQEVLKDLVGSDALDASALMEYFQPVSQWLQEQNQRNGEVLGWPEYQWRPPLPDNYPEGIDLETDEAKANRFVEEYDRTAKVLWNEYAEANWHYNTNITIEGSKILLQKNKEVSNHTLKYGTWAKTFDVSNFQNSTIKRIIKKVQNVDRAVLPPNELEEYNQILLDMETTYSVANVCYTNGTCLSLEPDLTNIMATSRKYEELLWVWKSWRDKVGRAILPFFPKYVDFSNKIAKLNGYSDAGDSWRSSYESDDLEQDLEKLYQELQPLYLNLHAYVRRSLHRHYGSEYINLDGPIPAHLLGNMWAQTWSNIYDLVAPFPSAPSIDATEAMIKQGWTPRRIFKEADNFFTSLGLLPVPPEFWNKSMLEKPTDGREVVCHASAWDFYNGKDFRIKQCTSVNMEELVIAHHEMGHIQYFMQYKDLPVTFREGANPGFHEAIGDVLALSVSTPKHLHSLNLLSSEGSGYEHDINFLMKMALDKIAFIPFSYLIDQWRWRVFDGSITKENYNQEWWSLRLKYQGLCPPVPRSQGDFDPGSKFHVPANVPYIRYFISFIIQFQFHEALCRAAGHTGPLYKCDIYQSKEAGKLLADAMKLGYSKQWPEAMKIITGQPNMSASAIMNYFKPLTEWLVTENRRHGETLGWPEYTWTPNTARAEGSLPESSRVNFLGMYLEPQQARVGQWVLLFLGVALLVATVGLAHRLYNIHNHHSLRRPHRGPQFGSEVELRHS

Rattus norvegicus [7] = assay: (§4) % Inhibition of angiotensin-I induced pressor response in normotensive rats after intravenous dosing of 0.05 umol/kg; format: functional; in short: as §2
Rattus norvegicus [8] = assay: % Inhibition of angiotensin-I induced pressor response in normotensive rats after intravenous dosing of 1.5 umol/kg; format: functional; in short: as §2
Rattus norvegicus [9] = assay: (§5) % Inhibition of angiotensin-I induced pressor response in normotensive rats after intravenous dosing of 5 umol/kg; format: functional; in short: as §3
Rattus norvegicus [10] = assay: (§6) % Inhibition of angiotensin-I induced pressor response in normotensive rats after peroral dosing of 15 umol/kg; format: functional; details: po; in short: as §1
Rattus norvegicus [11] = assay: % Inhibition of angiotensin-I induced pressor response in normotensive rats after intravenous dosing of 0.15 umol/kg; format: functional; in short: as §2
Rattus norvegicus [12] = assay: % Inhibition of angiotensin-I induced pressor response in normotensive rats after peroral dosing of 5 umol/kg; format: functional; details: po; in short: as §1
Rattus norvegicus [13] = assay: as §4; format: functional; in short: as §3; remark: listed apart in the source
Rattus norvegicus [14] = assay: % Inhibition of angiotensin-I induced pressor response in normotensive rats after peroral dosing of 50 umol/kg; format: functional; details: po; in short: as §1
[15] = target: T2, Angiotensin-converting enzyme (Oryctolagus cuniculus, UniProt P12822); assay: Inhibitory activity against rabbit lung angiotensin-1 converting enzyme
T2 sequence (P12822 whole entry): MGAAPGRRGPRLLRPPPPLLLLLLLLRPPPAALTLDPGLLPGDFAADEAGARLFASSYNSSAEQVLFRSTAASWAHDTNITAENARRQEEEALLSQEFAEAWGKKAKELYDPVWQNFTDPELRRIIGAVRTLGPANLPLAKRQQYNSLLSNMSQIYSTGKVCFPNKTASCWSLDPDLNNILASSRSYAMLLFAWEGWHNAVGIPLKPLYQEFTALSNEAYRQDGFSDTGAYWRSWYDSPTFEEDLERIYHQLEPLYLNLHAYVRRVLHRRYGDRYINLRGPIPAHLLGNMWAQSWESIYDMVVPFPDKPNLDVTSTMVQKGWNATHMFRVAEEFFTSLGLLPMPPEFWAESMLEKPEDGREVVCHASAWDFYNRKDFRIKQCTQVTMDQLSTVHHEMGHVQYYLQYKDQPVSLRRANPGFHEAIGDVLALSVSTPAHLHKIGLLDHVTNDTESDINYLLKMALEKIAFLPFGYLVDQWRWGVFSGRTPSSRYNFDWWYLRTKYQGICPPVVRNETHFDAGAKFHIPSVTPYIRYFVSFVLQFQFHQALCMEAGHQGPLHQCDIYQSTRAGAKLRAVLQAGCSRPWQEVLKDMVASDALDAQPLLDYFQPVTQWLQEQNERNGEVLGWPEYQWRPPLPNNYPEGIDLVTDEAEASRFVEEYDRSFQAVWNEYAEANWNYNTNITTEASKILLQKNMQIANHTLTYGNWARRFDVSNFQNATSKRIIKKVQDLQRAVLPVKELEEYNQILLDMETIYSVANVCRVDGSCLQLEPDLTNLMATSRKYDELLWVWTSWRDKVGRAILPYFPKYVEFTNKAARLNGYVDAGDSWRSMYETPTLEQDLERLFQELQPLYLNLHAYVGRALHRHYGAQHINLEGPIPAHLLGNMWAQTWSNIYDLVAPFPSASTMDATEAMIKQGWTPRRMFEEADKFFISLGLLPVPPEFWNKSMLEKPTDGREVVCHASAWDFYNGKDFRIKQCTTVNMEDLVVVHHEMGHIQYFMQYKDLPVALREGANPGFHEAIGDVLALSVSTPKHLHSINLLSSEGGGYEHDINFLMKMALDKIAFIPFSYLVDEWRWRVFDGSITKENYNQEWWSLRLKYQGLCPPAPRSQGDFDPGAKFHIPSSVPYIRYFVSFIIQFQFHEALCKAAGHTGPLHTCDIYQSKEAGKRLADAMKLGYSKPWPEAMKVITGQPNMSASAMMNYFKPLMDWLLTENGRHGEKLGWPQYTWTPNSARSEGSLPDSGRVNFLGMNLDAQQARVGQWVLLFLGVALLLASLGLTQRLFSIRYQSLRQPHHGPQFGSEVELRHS

Rattus norvegicus [16] = assay: as §6; format: functional; details: po; remark: listed apart in the source
In short: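 Catheterized conscious male Sprague–Dawley rats (225–275 g). Baseline pressor responses to AI (310 ng/kg iv) and AII (100 ng/kg iv) were taken. Compound was given orally in 0.75 mL water, 5% NaHCO3 or 1% agar suspension, and AI/AII responses were followed for up to 280 min. Maximum % inhibition is the mean of four animals per dose.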

Rattus norvegicus [17] = assay: % Inhibition of angiotensin-I induced pressor response in normotensive rats after peroral dosing of 150 umol/kg; format: functional; details: po; in short: as §1
Rattus norvegicus [18] = assay: as §5; format: functional; in short: as §2; remark: listed apart in the source

Row | SMILES | inhibition in vivo at 0.5 µmol/kg (Rattus norvegicus [1]) [%] | inhibition in vivo at 1.5 µmol/kg (Rattus norvegicus [2]) [%] | inhibition in vivo at 0.15 µmol/kg (Rattus norvegicus [3]) [%] | inhibition in vivo at 0.5 µmol/kg (Rattus norvegicus [4]) [%] | inhibition in vivo at 0.015 µmol/kg (Rattus norvegicus [5]) [%] | T50 [6] | inhibition in vivo at 0.05 µmol/kg (Rattus norvegicus [7]) [%] | inhibition in vivo at 1.5 µmol/kg (Rattus norvegicus [8]) [%] | inhibition in vivo at 5 µmol/kg (Rattus norvegicus [9]) [%] | inhibition in vivo at 15 µmol/kg (Rattus norvegicus [10]) [%] | inhibition in vivo at 0.15 µmol/kg (Rattus norvegicus [11]) [%] | inhibition in vivo at 5 µmol/kg (Rattus norvegicus [12]) [%] | inhibition in vivo at 0.05 µmol/kg (Rattus norvegicus [13]) [%] | inhibition in vivo at 50 µmol/kg (Rattus norvegicus [14]) [%] | Ki [15] [nM] | inhibition in vivo at 15 µmol/kg (Rattus norvegicus [16]) [%] | inhibition in vivo at 150 µmol/kg (Rattus norvegicus [17]) [%] | inhibition in vivo at 5 µmol/kg (Rattus norvegicus [18]) [%]
1 | CCOC(=O)[C@H](CCc1ccccc1)N[C@@H](C)C(=O)N1CC2(C[C@H]1C(=O)O)SCCS2 | 41 | 87 | 15 | – | – | – | – | – | – | – | – | – | – | – | – | – | – | –
2 | CO[C@@H]1C[C@@H](C(=O)O)N(C(=O)CP(=O)(O)CCCCc2ccccc2)C1 | – | – | – | 73 | 23 | 100 nM | 33 | – | – | – | – | – | – | – | – | – | – | –
3 | C[C@H](CS)C(=O)N1CCC[C@H]1C(=O)O [CAPTOPRIL] | 42 | 61 | – | 87 | – | – | – | 91 | 93 | 78 | 66 | 79 | 18 | 93 | – | – | – | –
4 | O=C(O)[C@@H]1C[C@@H](C2CCCCC2)CN1C(=O)CP(=O)(O)CCCCc1ccccc1 [FOSINOPRILAT] | – | – | – | 87 | – | 11 nM and 4 nM | – | – | – | – | 68 | 28 | 21 | – | 1.5 | 71 | – | –
5 | O=C(O)[C@@H]1CCCN1C(=O)CP(=O)(O)CCCCc1ccccc1 | – | – | – | 56 | – | 180 nM | – | 86 | – | 13 | – | – | – | 47 | 15 | – | 75 | 92
